From ChEMBL document CHEMBL2396536, “Curcuminoids block TGF-β signaling in human breast cancer cells and limit osteolysis in a murine model of breast cancer bone metastasis” (J Nat Prod, 2013)
Activity calls are given as the source filed them. The rule behind the calls is not given here.

The molecules below were run on MDA-MB-231 (assay: Cytotoxicity against human MDA-MB-231 cells assessed as cell viability by MTT assay). Conditions: not given.
Assay type: cell-based
Outline: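 MDA-MB-231 plated at 5 × 10^4 cells/cm2 and held overnight in DMEM with 10% FBS at 37°C and 5% CO2. Pre-incubated 4 h with compound in 2% FBS DMEM, then medium refreshed with TGF-β1 (5 ng/mL) for 24 h. Cell number read by MTT reduction.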
In the case of `O=C(/C=C/c1ccc(O)cc1)CC(=O)/C=C/c1ccc(O)cc1` [BISDEMETHOXYCURCUMIN], the MTC is reported as 82 µM.

Each molecule was assayed on MDA-MB-231 (assay: Inhibition of osteolytic bone metastases in human MDA-MB-231 cells xenografted in athymic nude mouse left cardiac ventricle assessed as reduction in lytic bone lesion area at 25 to 50 mg/kg, ip administered every other day for 3 weeks measured on day 21 relative to control). Conditions: dose mg/kg 25-50; route intraperitoneal.
Assay type: functional, Heart left ventricle
Outline: (§1)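 Four-week female athymic nude mice inoculated with 1 × 10^5 MDA-MB-231 cells in 0.1 mL PBS into the left cardiac ventricle. Dosed ip at 25 or 50 mg/kg or vehicle every other day from day 1 for 21 days, n = 11/group. Lytic lesion area quantified on radiographs on days 12, 16 and 21. Two-way ANOVA with Bonferroni.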
For `O=C(/C=C/c1ccc(O)cc1)CC(=O)/C=C/c1ccc(O)cc1` [BISDEMETHOXYCURCUMIN], the “inhibition (INH)” value was 57%.

What follows are molecules tested on Mus musculus (assay: Effect on orthotopic tumor mass in human MDA-MB-231 cells xenografted athymic nude mouse mammary fat pad at 25 to 50 mg/kg, ip administered every other day for 3 weeks). Conditions: not given.
`O=C(/C=C/c1ccc(O)cc1)CC(=O)/C=C/c1ccc(O)cc1` [BISDEMETHOXYCURCUMIN] was tested, and the Activity was “inactive”.

The molecules below were run on Mus musculus (assay: Toxicity in human MDA-MB-231 cells xenografted athymic nude mouse left cardiac ventricle assessed as effect on alanine aminotransferase at 25 mg/kg, ip administered every other day for 3 weeks (reference value: 7.04 +/- 2.2 U/L)). Conditions: in vivo, 504 h.
Assay type: organism-based, Heart
Set-up: dose 25 mg/kg, route intraperitoneal
`O=C(/C=C/c1ccc(O)cc1)CC(=O)/C=C/c1ccc(O)cc1` [BISDEMETHOXYCURCUMIN] was tested, and the Activity was 7.13 U/L.

What follows are molecules tested against Mothers against decapentaplegic homolog 2 (Homo sapiens) (UniProt Q15796) (assay: Inhibition of TGF-beta-induced Smad2 phosphorylation in human MDA-MB-231 cells treated 12 hrs before TGF-beta challenge measured after 1 hr by Western blotting). Conditions: not given.
Chain of Mothers against decapentaplegic homolog 2 (Homo sapiens) (Q15796 whole entry): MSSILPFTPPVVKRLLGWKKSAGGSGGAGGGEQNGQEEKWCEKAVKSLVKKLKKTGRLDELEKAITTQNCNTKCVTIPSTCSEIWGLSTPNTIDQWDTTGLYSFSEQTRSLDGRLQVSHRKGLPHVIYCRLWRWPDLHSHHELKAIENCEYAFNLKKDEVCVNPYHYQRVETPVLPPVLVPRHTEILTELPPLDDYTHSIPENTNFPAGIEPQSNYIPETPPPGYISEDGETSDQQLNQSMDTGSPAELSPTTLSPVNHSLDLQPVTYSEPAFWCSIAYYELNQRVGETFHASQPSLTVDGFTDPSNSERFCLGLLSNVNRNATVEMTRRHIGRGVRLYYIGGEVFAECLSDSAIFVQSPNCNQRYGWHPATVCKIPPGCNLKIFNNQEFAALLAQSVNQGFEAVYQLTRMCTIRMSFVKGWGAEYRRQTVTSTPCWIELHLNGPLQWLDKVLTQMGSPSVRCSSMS
Assay type: cell-based
Outline: (§2)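 Subconfluent MDA-MB-231 pre-treated 12 h with compound (80 μM), then TGF-β (5 ng/mL) for 1 h. RIPA whole-cell lysates (18 μg) run on SDS-PAGE and transferred to PVDF. Probed with rabbit anti-phospho-Smad2, phospho-Smad3, phospho-p38 or Ets-1 (1:1000, overnight, 4 °C). β-actin used as loading control. Chemiluminescent detection; three independent experiments.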
`O=C(/C=C/c1ccc(O)cc1)CC(=O)/C=C/c1ccc(O)cc1` [BISDEMETHOXYCURCUMIN] was tested, and the inhibition was “Active”.

These molecules were tested on Mus musculus (assay: Toxicity in human MDA-MB-231 cells xenografted athymic nude mouse left cardiac ventricle assessed as effect on liver weight at 50 mg/kg, ip administered every other day for 3 weeks (reference value: 1 +/- 0.10 gram)). Conditions: in vivo, 504 h.
Assay type: organism-based, Heart
Set-up: dose 50 mg/kg, route intraperitoneal
`O=C(/C=C/c1ccc(O)cc1)CC(=O)/C=C/c1ccc(O)cc1` [BISDEMETHOXYCURCUMIN] was tested, and the Activity was 1.1 g.

These molecules were tested on MDA-MB-231 (assay: Inhibition of osteolytic bone metastases in human MDA-MB-231 cells xenografted in athymic nude mouse left cardiac ventricle assessed as reduction of bone-tumor interface at 25 mg/kg, ip administered every other day for 3 weeks). Conditions: MDA-MB-231, Heart left ventricle, 504 h, route intraperitoneal.
Assay type: functional
Outline: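 Intracardiac MDA-MB-231 model in nude mice, dosed ip every other day for 21 days. Mid-sagittal tibia and femur sections TRAP-stained. TRAP+ multinucleated (>3 nuclei) cells counted at 40x along the tumor-bone interface. Expressed as osteoclasts per mm of interface.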
Work on `O=C(/C=C/c1ccc(O)cc1)CC(=O)/C=C/c1ccc(O)cc1` [BISDEMETHOXYCURCUMIN] yielded an inhibition in vivo at 25 mg/kg of 53%.

Each molecule was assayed on MDA-MB-231 (assay: Inhibition of osteolytic bone metastases in human MDA-MB-231 cells xenografted in athymic nude mouse left cardiac ventricle assessed as reduction of bone lysis at 25 to 50 mg/kg, ip administered every other day for 3 weeks measured on day 21). Conditions: dose mg/kg 25-50; route intraperitoneal.
Assay type: functional, Heart left ventricle
Outline: as §1
With `O=C(/C=C/c1ccc(O)cc1)CC(=O)/C=C/c1ccc(O)cc1` [BISDEMETHOXYCURCUMIN] the “inhibition (INH)” value was >50%.

What follows are molecules tested on Mus musculus (assay: Toxicity in human MDA-MB-231 cells xenografted athymic nude mouse left cardiac ventricle assessed as effect on white blood cells at 25 mg/kg, ip administered every other day for 3 weeks (reference value: 5.84 +/- 1.3 K/uL)). Conditions: in vivo, 504 h.
Molecule `O=C(/C=C/c1ccc(O)cc1)CC(=O)/C=C/c1ccc(O)cc1` [BISDEMETHOXYCURCUMIN] has an Activity of 4.69 K/uL.

Each molecule was assayed on MDA-MB-231 (assay: Inhibition of TGF-beta-induced PTHrP secretion in human MDA-MB-231 cells treated 4 hrs before TGF-beta challenge measured after 24 hrs by radioimmunoassay). Conditions: not given.
Assay type: functional, cell-based
Outline: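 MDA-MB-231 plated at 5 × 10^4 cells/cm2 and held overnight in DMEM with 10% FBS. Pre-treated 4 h with compound (0.1–100 μM in methods; 0.1–300 μM in legend) in 2% FBS, then recombinant human TGF-β1 (5 ng/mL) or medium alone for 24 h. PTHrP measured in conditioned media by radioimmunoassay, n = 4 wells/group. IC50 from four-parameter logistic fit.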
`O=C(/C=C/c1ccc(O)cc1)CC(=O)/C=C/c1ccc(O)cc1` [BISDEMETHOXYCURCUMIN] was tested, and the IC50 was 24 µM and the inhibition was “Dose-dependent effect”.

Same assay, conditions: read-out: MEC
`O=C(/C=C/c1ccc(O)cc1)CC(=O)/C=C/c1ccc(O)cc1` [BISDEMETHOXYCURCUMIN] was tested, and the minimal effective concentration was 13 µM.

These molecules were tested on Mus musculus (assay: Toxicity in human MDA-MB-231 cells xenografted athymic nude mouse left cardiac ventricle assessed as effect on hematocrit at 25 mg/kg, ip administered every other day for 3 weeks (reference value: 30.2 +/- 1.5%)). Conditions: in vivo, 504 h.
Assay type: organism-based, Heart
Set-up: dose 25 mg/kg, route intraperitoneal
With `O=C(/C=C/c1ccc(O)cc1)CC(=O)/C=C/c1ccc(O)cc1` [BISDEMETHOXYCURCUMIN] the Activity was 30.6%.

What follows are molecules tested on MDA-MB-231 (assay: Inhibition of osteolytic bone metastases in human MDA-MB-231 cells xenografted in athymic nude mouse left cardiac ventricle assessed as improvement in host survival at 25 to 50 mg/kg, ip administered every other day for 3 weeks measured on day 16 relative to vehicle-treated control). Conditions: Heart left ventricle.
Assay type: functional, organism-based
Outline: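 Intracardiac MDA-MB-231 nude mice (n = 11/group) dosed ip every other day for 3 weeks. Survival shown by Kaplan–Meier and analyzed by logrank test with post-hoc logrank test for trend.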
`O=C(/C=C/c1ccc(O)cc1)CC(=O)/C=C/c1ccc(O)cc1` [BISDEMETHOXYCURCUMIN] was tested, and the Activity was “Active”.

Each molecule was assayed on Mus musculus (assay: Toxicity in human MDA-MB-231 cells xenografted athymic nude mouse left cardiac ventricle assessed as effect on platelets at 25 mg/kg, ip administered every other day for 3 weeks (reference value: 513 +/- 54 K/uL)). Conditions: in vivo, 504 h.
Assay type: organism-based, Heart
Set-up: dose 25 mg/kg, route intraperitoneal
Molecule `O=C(/C=C/c1ccc(O)cc1)CC(=O)/C=C/c1ccc(O)cc1` [BISDEMETHOXYCURCUMIN] has an Activity of 485 K/uL.

The molecules below were run against MAP kinase p38 (Homo sapiens) (UniProt O15264+Q15759+Q16539+P53778) (assay: Inhibition of TGF-beta-induced p38 phosphorylation in human MDA-MB-231 cells treated 12 hrs before TGF-beta challenge measured after 1 hr by Western blotting). Conditions: not given.
Assay type: cell-based
Outline: as §2
For `O=C(/C=C/c1ccc(O)cc1)CC(=O)/C=C/c1ccc(O)cc1` [BISDEMETHOXYCURCUMIN], the inhibition was “inactive”.
